Published values of several laboratories.
Target: Serine/threonine-protein kinase pim-3 (PIM3, Homo sapiens, UniProt Q86V86)

SMILES	read-out	mode	technique	tested at	quantity	result
CN(C)C(=O)Cn1cc(-c2nc([C@@](C)(c3ccc(-c4cnc(N)nc4)cc3)C3CC3)no2)cn1	cell-free assay		competition with immobilised ligand	1 µM	remaining binding	96%
O=C1NC(=O)c2cc(Nc3ccc(F)cc3)c(Nc3ccc(F)cc3)cc21	cell-free assay			0.5 µM	remaining signal	105%
CNC(=O)c1cc(Oc2ccc(NC(=O)Nc3ccc(Cl)c(C(F)(F)F)c3)cc2)ccn1	enzyme activity	inhibitor		0.3 µM	inhibition	-12%
O=C(CSc1nc2nccnc2c(=O)n1CCc1ccccc1)Nc1nccs1	enzyme activity	inhibitor		10 µM	inhibition	-7%
CC1=C(C#N)C(c2ccc3c(c2)c(NC(=O)c2ccccc2C)nn3C)C(C#N)=C(C)N1	cell-free assay		competition with immobilised ligand	1 µM	remaining binding	100%
CC(C)(C)c1nc(-c2cccc(NS(=O)(=O)c3c(F)cccc3F)c2F)c(-c2ccnc(N)n2)s1	enzyme activity	inhibitor	radiometric	1 µM	remaining activity	100%
O=C(Nc1cnn(-c2csc(C(=O)NC3COC3)c2)c1)Nc1c(F)cccc1Cl	enzyme activity	inhibitor		5 µM	remaining activity	73.9%
Cc1ccc(C(=O)NCc2ccsc2)cc1C#Cc1cn(C(C)C)c2ncnc(N)c12	enzyme activity	inhibitor		1 µM	activity vs control	85%
O=C(Nc1cnn(-c2csc(C(=O)NC3COC3)c2)c1)Nc1ccccc1Cl	enzyme activity	inhibitor		5 µM	remaining activity	61.2%
COc1cc(Cl)c(C(=O)N[C@@H](CN[C@H]2CC[C@@H](N)CC2)Cc2ccc(C#N)cc2)cc1-c1ccc(CN[C@H](C)c2ccc(C)cc2)o1	enzyme activity	inhibitor		1 µM	remaining activity	84%
O=C1Nc2ccc(Cl)cc2C1=Cc1cc(Cl)c(O)c(Cl)c1	cell-free assay			0.5 µM	remaining signal	14.5%
CC(C)(O)[C@H]1CC[C@H](Nc2ccc3ncc(-c4cccc(C(F)(F)F)c4)n3n2)CC1	enzyme activity	inhibitor		1 µM	remaining activity	3.14%
COc1cc(Nc2c(C#N)cnc3cc(OCCCN4CCN(C)CC4)c(OC)cc23)c(Cl)cc1Cl	cell-free assay			0.5 µM	remaining signal	97.7%
Nc1nc(NC2CCCCC2)sc1C(=O)c1ccccc1	enzyme activity	inhibitor		10 µM	remaining activity	69%
Nc1ncnc2occ(-c3ccc(NC(=O)Nc4cc(C(F)(F)F)ccc4F)cc3)c12	cell-free assay	inhibitor		20 µM	remaining signal	79%
Cc1cc(C)c(-n2ccn3nc(-c4cccnc4)cc23)cc1NC(=O)c1cc(C#N)cc(S(F)(F)(F)(F)F)c1	cell-free assay		competition with immobilised ligand	0.1 µM	remaining binding	83.1%
CCCOc1ccc(OC)c(F)c1C(=O)c1ccc(C(=O)N[C@@H]2CNC[C@H]2NC(=O)c2ccc3[nH]ncc3c2)cc1	enzyme activity	inhibitor		10 µM	remaining activity	97%
CC/C(=N\NC(=O)NCc1cccc(O)c1)c1ccc(O)c(C)c1O	enzyme activity	inhibitor		0.1 µM	inhibition	4.6%
O=C(O)[C@@H]1[C@@H](Cn2nnc3ccccc3c2=O)CC[C@H]1C(=O)c1ccc(OCCC2CCOCC2)cc1	cell-free assay		competition with immobilised ligand	1 µM	remaining binding	84%
CCN(CC)CCNC(=O)c1c(C)[nH]c(/C=C2\C(=O)Nc3ccc(F)cc32)c1C	enzyme activity	inhibitor		0.3 µM	inhibition	-17%
CS(=O)(=O)NCC[C@H](NC(=O)c1cncc2c1cnn2-c1ccc(F)cc1)c1ccnc(S(C)(=O)=O)c1	cell-free assay		competition with immobilised ligand	1 µM	remaining binding	100%
Cc1ccc(C(=O)Nc2ccc(CN3CCN(C)CC3)c(C(F)(F)F)c2)cc1C#Cc1cnc2cccnn12	enzyme activity	inhibitor		23.5 nM	remaining activity	100%
FC(F)(F)c1ccc2c(c1)nc(-c1cccnc1)n2C1CC1	cell-free assay		competition with immobilised ligand	1 µM	remaining binding	100%
Cn1c(=O)n(-c2ccc(C(C)(C)C#N)cc2)c2c3cc(-c4cnc5ccccc5c4)ccc3ncc21	enzyme activity	inhibitor		10 µM	remaining activity	87%
Cc1noc([C@H]2C[C@@H](c3ccc(C(F)(F)F)cc3)CN(C(=O)N3CCS(=O)(=O)C3)C2)n1	cell-free assay		competition with immobilised ligand	1 µM	remaining binding	91%
FC(F)c1nc2ccccc2n1-c1nc(N2CCOCC2)nc(N2CCOCC2)n1	enzyme activity	inhibitor		10 µM	remaining activity	76%
CS(=O)(=O)N1CCCC(NC(=O)[C@H](CCC2CCCCC2)NC(=O)c2ccc(CNC(=O)c3cnc4ccccn34)cc2)C1 (stereo partly shown)	cell-free assay		competition with immobilised ligand	0.1 µM	remaining binding	99%
COc1cc(Nc2cnc(C#N)c(O[C@H](C)CN(C)C)n2)ncc1-c1cnn(C)c1	enzyme activity	inhibitor	radiometric	10 µM	remaining activity	17%
